Active and inactive are the calls of the source. No cut-off for these calls is given here.
What was measured:
[1] = Half life in cynomolgus monkey at 0.5 mg/kg, iv; type: ADME, organism-based, Macaca fascicularis; conditions: in vivo
Procedure, shortened: (§1)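 Cynomolgus monkeys given a single IV bolus of 0.5 mg/kg in 5% DMSO + 5% kolliphor HS 15 + 90% saline. Clearance is plasma clearance after the bolus.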

[2] = Plasma clearance in cynomolgus monkey at 0.5 mg/kg, iv; type: ADME, organism-based, Macaca fascicularis; procedure, shortened: as §1
NSCLC = type: functional, organism-based; conditions: Homo sapiens, dose 75-100 mg/kg, route po, time 56.0 day
[3] = Thermodynamic solubility of the compound at pH 1.5; type: physicochemical; conditions: buffer
[4] = Plasma protein binding in dog assessed as unbound fraction by ultracentrifugation method; type: ADME, cell-free, Canis lupus familiaris
Procedure, shortened: (§2)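 Plasma protein binding determined by ultracentrifugation, reported as the unbound fraction.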

[5] = Volume of distribution at steady state in Beagle dog at 0.5 mg/kg, iv; type: ADME, organism-based, Canis lupus familiaris; conditions: in vivo, read-out: Vdss
[6] = Thermodynamic solubility of the compound at pH 6.5; type: physicochemical; conditions: buffer
[7] = Plasma clearance in Sprague-Dawley rat at 1 mg/kg, iv; type: ADME, organism-based
Procedure, shortened: (§3)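 Sprague–Dawley rats (n = 3), single IV bolus of 1 mg/kg in 10% DMSO, 10% solutol, 80% of a 20% HP-β-CD solution (in water or in saline, depending on compound). Clearance is plasma clearance after the IV bolus.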

[8] = Toxicity in BALB/c nude mouse xenografted with human NCI-H1975 cells assessed as effect on body weight at 100 mg/kg , po bid administered via oral gavage for 14 days; type: organism-based; conditions: in vivo, 336 h, time 14 day
Procedure, shortened: (§4)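 Female BALB/c nude mice, 6–8 weeks old, inoculated s.c. in right flank with 5 × 10^6 NCI-H1975 cells in PBS:Matrigel 1:1. Randomized and dosed by oral gavage BID once mean tumor volume reached ~155 mm3. Tumor size and body weight measured every second day. Volume = 0.5ab2 (a, b long and short diameters). Plasma taken 2, 6, 12 h after the last dose for LC-MS/MS.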

[9] = Plasma protein binding in cynomolgus monkey assessed as unbound fraction by ultracentrifugation method; type: ADME, cell-free, Macaca fascicularis; procedure, shortened: as §2
[10] = Clearance in cynomolgus monkey at 0.5 mg/kg,iv; type: ADME, organism-based, Macaca fascicularis; conditions: in vivo; procedure, shortened: as §1
[11] = Toxicity in BALB/c nude mouse xenografted with human NCI-H1975 cells assessed as effect on body weight at 30 mg/kg, po bid administered via oral gavage for 14 days; type: organism-based; conditions: in vivo, 336 h, time 14 day; procedure, shortened: as §4
[12] = Oral bioavailability in Sprague-Dawley rat at […]; type: ADME, organism-based; conditions: in vivo, dose 2.5 mg/kg
[13] = Half life in beagle dog at 0.5 mg/kg, iv; type: ADME, organism-based, Canis lupus familiaris; conditions: in vivo
Procedure, shortened: (§5)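 Beagle dogs, single IV dose of 0.5 mg/kg in 5% DMSO + 5% kolliphor HS 15 + 90% saline. Clearance is plasma clearance.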

[14] = Intrinsic clearance in human liver microsomes in presence of NADPH; type: ADME, Microsome
Procedure, shortened: (§6)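 Intrinsic clearance measured in isolated liver microsomes of each species with NADPH, expressed in μL/min/mg.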

[15] = Intrinsic clearance in human hepatocytes assessed per million cells; type: ADME, cell-based, Hepatocyte
Procedure, shortened: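 Intrinsic clearance measured in isolated hepatocytes of each species, expressed in μL/min/million cells.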

[16] = Plasma protein binding in rat assessed as unbound fraction by ultracentrifugation method; type: ADME, cell-free; procedure, shortened: as §2
[17] = Volume of distribution at steady state in Sprague-Dawley rat at 1 mg/kg, iv; type: ADME, organism-based; conditions: in vivo, read-out: Vdss
[18] = Toxicity in BALB/c nude mouse xenografted with human NCI-H1975 cells assessed as effect on body weight at 25 mg/kg , po qd administered via oral gavage for 14 days; type: organism-based; conditions: in vivo, 336 h, time 14 day
Procedure, shortened: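 Female BALB/c nude mice, 6–8 weeks old, bearing s.c. right-flank NCI-H1975 xenografts (5 × 10^6 cells in PBS:Matrigel 1:1). Once-daily oral gavage began at mean tumor volume ~155 mm3. Body weight and tumor size recorded every second day.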

[19] = system: Ba/F3 EGFR-Del19/T790M/C797S; assay: Antitumor activity against osimertinib-resistant mouse Ba/F3 EGFR-Del19/T790M/C797S cells implanted in NOD SCID mouse assessed as reduction in tumor volume at 100 mg/kg , po bid administered via oral gavage for 14 days; type: functional, organism-based; conditions: time 14.0 day
[20] = Apparent permeability across apical to basolateral side in MDCK-MDR1 cells; type: ADME, cell-based, Canis lupus familiaris; conditions: dog
NCI-H1975 [21] = assay: Antitumor activity against human NCI-H1975 cells xenografted in BALB/c mouse assessed as reduction in tumor volume at 100 mg/kg , po bid administered via oral gavage for 14 days; type: functional, organism-based; conditions: time 14.0 day; procedure, shortened: as §4
[22] = Plasma protein binding in human assessed as unbound fraction by ultracentrifugation method; type: ADME, cell-free; procedure, shortened: as §2
[23] = Volume of distribution at steady state in cynomolgus monkey at 0.5 mg/kg, iv; type: ADME, organism-based, Macaca fascicularis; conditions: in vivo, read-out: Vdss
NCI-H1975 [24] = assay: Antitumor activity against human NCI-H1975 cells xenografted in BALB/c mouse assessed as reduction in tumor volume at 30 mg/kg, po bid administered via oral gavage for 14 days; type: functional, organism-based; conditions: time 14.0 day; procedure, shortened: as §4
[25] = Half life in Sprague-Dawley rat at 1 mg/kg, iv; type: ADME, organism-based; conditions: in vivo; procedure, shortened: as §3
[26] = Plasma clearance in beagle dog at 0.5 mg/kg, iv; type: ADME, organism-based, Canis lupus familiaris; procedure, shortened: as §5
[27] = Oral bioavailability in cynomolgus monkey at […], iv; type: ADME, organism-based, Macaca fascicularis; conditions: in vivo, dose 2.5 mg/kg
[28] = Lipophilicity, logD of compound at pH 7.4; type: physicochemical; conditions: buffer
[29] = system: Ba/F3 EGFR-T790M/C797S/L858R; assay: Antitumor activity against mouse Ba/F3 EGFR-T790M/C797S/L858R cells implanted in NOD SCID mouse assessed as reduction in tumor volume at 100 mg/kg, po bid administered via oral gavage for 14 days; type: functional, organism-based; conditions: time 14.0 day
[30] = Intrinsic clearance in cynomolgus monkey liver microsomes in presence of NADPH; type: ADME, Macaca fascicularis, Microsome; procedure, shortened: as §6
[31] = Oral bioavailability in Beagle dog at […], iv; type: ADME, organism-based, Canis lupus familiaris; conditions: in vivo, dose 2.5 mg/kg

- half-life [1]: 210 min
- clearance [2]: 4.9 mL/min/kg
- Therm_solubility [3]: 11 mg/mL
- Fu [4]: 1.4%
- Vd [5]: 3.9 L/kg
- Therm_solubility [6]: 0.01 mg/mL
- clearance [7]: 32.4 mL/min/kg
- Fu [9]: 3.5%
- clearance [10]: 4.9 mL/min/kg
- F [12]: 48%
- half-life [13]: 294 min
- CLH [14]: 89 µL/min/mg
- CLH [15]: 23 µL/min
- Fu [16]: 0.9%
- Vd [17]: 2.3 L/kg
- Papp [20]: 8 10^-6 cm/s
- Fu [22]: 1.1%
- Vd [23]: 1.6 L/kg
- half-life [25]: 78 min
- clearance [26]: 13.7 mL/min/kg
- F [27]: 33%
- logD [28]: 3.8
- CLH [30]: 109 µL/min/mg
- F [31]: 49%
SMILES: CO[C@@H]1CCN(c2nccc(Nc3cc4c(C(C)C)ccc(N5C[C@H](CS(C)(=O)=O)[C@H]5C)c4cn3)n2)C[C@@H]1F [TIGOZERTINIB]
- Activity (NSCLC): Active
- Activity [8]: Non-Toxic
- Activity [11]: Non-Toxic
- Activity [18]: Non-Toxic
- Activity [19]: Active
- Activity (NCI-H1975 [21]): Active
- Activity (NCI-H1975 [24]): Active
- Activity [29]: Active
